# Key:
# Keratinocyte = assay: Antiproliferative activity against human keratinocyte assessed as inhibition of [3H]TdR uptake; type: functional, cell-based
# [1] = Clearance in rat at 1000 ug/kg, iv; type: ADME, organism-based; settings: in vivo, 1 mg/kg
# Procedure, shortened: (§1)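 Rats were dosed intravenously at 10 µg/kg or 1000 µg/kg. Total clearance (mL/h/kg) is the mean of 3–4 rats.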
# Homo sapiens = species: Homo sapiens; assay: Clearance in human liver S9 fraction; type: ADME
# Procedure, shortened: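 Compound was incubated with human liver S9 in the presence of NADPH. The elimination rate was taken from the time course of compound concentration in the reaction mixture. Clearance is given as mL/min/mg S9 protein, mean of two experiments.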
# [2] = biological target: T1, Vitamin D3 receptor (Gallus gallus) (UniProt O42392); assay: Binding affinity to chick VDR
# T1 sequence (whole entry): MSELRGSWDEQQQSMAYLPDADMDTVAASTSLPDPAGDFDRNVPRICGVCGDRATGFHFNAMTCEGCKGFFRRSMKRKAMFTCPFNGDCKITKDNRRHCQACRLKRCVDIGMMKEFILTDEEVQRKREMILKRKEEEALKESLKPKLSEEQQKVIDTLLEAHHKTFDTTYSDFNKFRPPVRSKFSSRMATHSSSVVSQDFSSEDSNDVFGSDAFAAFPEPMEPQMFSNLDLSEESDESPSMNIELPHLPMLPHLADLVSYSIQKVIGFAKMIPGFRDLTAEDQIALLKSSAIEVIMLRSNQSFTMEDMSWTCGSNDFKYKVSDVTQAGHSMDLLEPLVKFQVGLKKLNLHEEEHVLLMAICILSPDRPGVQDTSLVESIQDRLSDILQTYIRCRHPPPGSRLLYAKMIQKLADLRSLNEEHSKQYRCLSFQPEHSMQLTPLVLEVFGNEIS
# Procedure, shortened: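 Receptor affinity is expressed as a percentage relative to calcitriol, set at 100%. Each value is the average of duplicate measurements.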
# Mus musculus = assay: Calcemic activity in percutaneously dosed mouse relative to control; type: functional
# Procedure, shortened: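 Mice received a single percutaneous dose of test compound or vehicle, n = 3. Blood ionized Ca (mmol/L) was measured. Activity (%) = (analog Ca − vehicle Ca)/vehicle Ca × 100.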
# [3] = Clearance in rat at 10 ug/kg, iv; type: ADME, organism-based; settings: in vivo, 0.01 mg/kg; procedure, shortened: as §1
Structure (SMILES),IC50 (Keratinocyte),clearance [1],CL (Homo sapiens),Activity [2],Blood ionized calcium (Mus musculus),clearance [3]
C=C1/C(=C\C=C2/CCC[C@]3(C)C([C@H](C)OCC(=O)NCC(F)(F)C(F)(F)F)=CCC23)C[C@@H](O)C[C@@H]1O (some centres not stated),1.9 nM,131 mL/min/kg,278 µL/min/mg,34.4%,1.58 mmol/L,–
C=C1/C(=C\C=C2/CCC[C@@]3(C)C2CC[C@@H]3[C@H](C)OCC(=O)OC(C)(C)C)C[C@@H](O)C[C@@H]1O (some centres not stated),88.4 nM,–,–,–,1.49 mmol/L,–
C=C1/C(=C\C=C2/CCC[C@]3(C)[C@@H]([C@H](C)CCCC(C)(C)O)CC[C@@H]23)C[C@@H](O)C[C@@H]1O,–,–,–,100%,–,–
C=C1/C(=C\C=C2/CCC[C@]3(C)C([C@H](C)OCC(=O)NCC(C)(C)C)=CCC23)C[C@@H](O)C[C@@H]1O (some centres not stated),17.4 nM,–,–,18%,1.82 mmol/L,–
C=C1/C(=C\C=C2/CCC[C@]3(C)C([C@H](C)O)=CCC23)C[C@@H](O)C[C@@H]1O (some centres not stated),> 1000 nM,–,–,0.32%,1.4 mmol/L,–
"C=C1/C(=C\C=C2/CCC[C@]3(C)C([C@H](C)OCCC(C)(C)O)=CCC23)CC(O)CC1O (single isomer, unassigned)",50.4 nM,–,–,–,2.16 mmol/L,–
C=C1/C(=C\C=C2/CCC[C@]3(C)C([C@H](C)OCC(=O)OC(C)(CC)CC)=CCC23)C[C@@H](O)C[C@@H]1O (some centres not stated),0.8 nM,94.8 mL/min/kg,1421 µL/min/mg,45.1%,1.57 mmol/L,–
C=C1/C(=C\C=C2/CCC[C@@]3(C)C2CC[C@@H]3[C@H](C)CCC(=O)OC(C)(C)C)C[C@@H](O)C[C@@H]1O (some centres not stated),17 nM,–,–,–,1.77 mmol/L,–
C=C1/C(=C\C=C2/CCC[C@]3(C)C([C@H](C)OCC(=O)OC(C)(C)C)=CCC23)C[C@@H](O)C[C@@H]1O (some centres not stated),8.9 nM,–,–,40.1%,1.65 mmol/L,–
C=C1/C(=C\C=C2/CCC[C@]3(C)C([C@H](C)OCC(=O)NC(C)(C)C)=CCC23)C[C@@H](O)C[C@@H]1O (some centres not stated),4.4 nM,–,–,22.2%,2.16 mmol/L,–
C=C1/C(=C\C=C2/CCC[C@]3(C)[C@@H]([C@H](C)OCCC(C)(C)O)CC[C@@H]23)C[C@@H](O)C[C@@H]1O [MAXACALCITOL],22.6 nM,–,7 µL/min/mg,20%,2.6 mmol/L,20.9 mL/min/kg
C=C1/C(=C\C=C2/CCC[C@]3(C)C([C@H](C)OCC(=O)O)=CCC23)C[C@@H](O)C[C@@H]1O (some centres not stated),> 1000 nM,–,–,0.04%,1.38 mmol/L,–

# Source: ChEMBL document CHEMBL1148516, “Design and evaluation of new antipsoriatic antedrug candidates having 16-en-22-oxa-vitamin D3 structures” (Bioorg Med Chem Lett, 2006)
